ChEMBL document CHEMBL3112522, “Bicyclic brominated furanones: a new class of quorum sensing modulators that inhibit bacterial biofilm formation” (Bioorg Med Chem, 2014)
pIC50: −log10 of the molar value. Activity calls are given as the source filed them. The rule behind the calls is not given here.

How the values were obtained:
Escherichia coli [1] = test: Antibacterial activity against Escherichia coli RP437 expressing red fluorescence protein assessed as inhibition of biofilm formation measured as reduction in surface area at 200 uM after 24 hrs by confocal laser scanning microscopic analysis; format: functional, organism-based
How it was run: (§1)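 E. coli RP437 (pRSH103, red fluorescent; grown in LB with 10 µg/mL tetracycline) formed biofilms on 316 stainless-steel coupons with 200 µM compound or 0.4% DMSO control, static, 37 °C, 24 h. Coupons rinsed three times in 0.9% NaCl, then imaged by CLSM. COMSTAT gave biomass, mean thickness and surface area from z-stacks at four locations, normalized to the BF-free control. Four replicates.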

Escherichia coli [2] = test: Antibacterial activity against Escherichia coli RP437 expressing red fluorescence protein assessed as inhibition of biofilm formation measured as reduction in mean thickness of biofilm at 200 uM after 24 hrs by confocal laser scanning microscopic analysis; format: functional, organism-based; how it was run: as §1
Escherichia coli [3] = test: Antibacterial activity against Escherichia coli RP437 expressing red fluorescence protein assessed as inhibition of biofilm formation measured as reduction in biomass at 200 uM after 24 hrs by confocal laser scanning microscopic analysis; format: functional, organism-based; how it was run: as §1
SK-N-SH = test: Cytotoxicity against human SK-N-SH cells assessed as cell survival at 100 uM incubated for 1 hr followed by compound washout measured up to 48 hrs by CCK-8 assay; format: cell-based
How it was run: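 SK-N-SH cells seeded at 5×10^4 cells/mL (100 µL) in EMEM with 10% FBS and allowed to adhere 24 h. Exposed 1 h to 100 µM compound or DMSO control, washed twice, then allowed to recover 0, 24 or 48 h. Live cells measured by CCK-8 at A450. Survival = (sample − medium)/(control − medium) × 100.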

[4] = Cytotoxicity against human SK-N-SH cells assessed as cell survival at 400 uM incubated for 1 hr followed by compound washout measured after 48 hrs by CCK-8 assay relative to control; format: cell-based; conditions: read-out: Survival
How it was run: (§2)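 SK-N-SH cells were grown in EMEM with 10% FBS, penicillin/streptomycin and 2.0 mM L-glutamine at 37 °C, 5% CO2. Wells were seeded at 5×10^4 cells/mL and left 24 h to adhere. Cells were exposed for 1 h in fresh medium, with DMSO-matched controls, then washed twice. After 0, 24 or 48 h recovery, CCK-8 A450 was read. Survival = (sample−medium)/(control−medium)×100.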

[5] = Cytotoxicity against human SK-N-SH cells assessed as cell survival at 400 uM incubated for 1 hr followed by compound washout measured after 24 hrs by CCK-8 assay relative to control; format: cell-based; conditions: read-out: Survival; how it was run: as §2
[6] = Cytotoxicity against human SK-N-SH cells assessed as cell survival at 400 uM incubated for 1 hr followed by compound washout measured immediately by CCK-8 assay relative to control; format: cell-based; conditions: read-out: Survival; how it was run: as §2
[7] = target: T1, HTH-type quorum-sensing regulator RhlR (Pseudomonas aeruginosa (strain ATCC 15692 / PAO1 / 1C / PRS 101 / LMG12228)) (UniProt P54292); test: Agonist activity at RhlR in Pseudomonas aeruginosa PAO1 expressing RhlI assessed as effect on GFP production at 50 to 300 uM after 24 hrs by fluorescence assay relative to control
T1 sequence (whole entry): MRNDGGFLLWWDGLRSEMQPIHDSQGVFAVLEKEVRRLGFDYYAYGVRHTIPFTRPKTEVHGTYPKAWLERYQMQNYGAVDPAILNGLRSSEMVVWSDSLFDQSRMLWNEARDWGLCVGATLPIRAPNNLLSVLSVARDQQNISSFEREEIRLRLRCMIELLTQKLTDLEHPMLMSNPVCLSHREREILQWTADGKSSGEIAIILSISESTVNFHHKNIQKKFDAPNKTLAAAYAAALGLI
How it was run: (§3)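 PAO1 (prhlI-LVAgfp) grown in M9 with 300 µg/mL carbenicillin to OD600 0.1, exposed to compound at 50, 150 or 300 µM for 24 h at 37 °C with shaking at 250 rpm. Fluorescence read at ex 500/em 540 nm, M9 background subtracted, divided by OD600 and normalized to the BF-free control. Four replicates.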

[8] = target: T2, Transcriptional activator protein LasR (Pseudomonas aeruginosa (strain ATCC 15692 / PAO1 / 1C / PRS 101 / LMG12228)) (UniProt P25084); test: Antagonist activity at LasR in Pseudomonas aeruginosa PAO-JP2 expressing LasI assessed as inhibition of GFP production at 50 to 300 uM after 24 hrs by fluorescence assay in presence of 3-oxo-C12-HSL
T2 sequence (whole entry): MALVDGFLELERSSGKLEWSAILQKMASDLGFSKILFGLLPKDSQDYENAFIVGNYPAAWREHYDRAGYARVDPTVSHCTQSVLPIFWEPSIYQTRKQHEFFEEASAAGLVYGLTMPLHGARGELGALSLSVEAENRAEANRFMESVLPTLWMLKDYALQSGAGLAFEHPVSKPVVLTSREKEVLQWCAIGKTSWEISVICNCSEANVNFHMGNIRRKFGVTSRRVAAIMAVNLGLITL
How it was run: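 PAO-JP2 (plasI-LVAgfp) grown in M9 with 300 µg/mL carbenicillin to OD600 0.1, given 1 µM 3-oxo-C12-HSL ± compound at varied concentrations, incubated 24 h at 37 °C with shaking at 250 rpm. GFP read at ex 500/em 540 nm, M9 background subtracted, divided by OD600 and normalized to the BF-free control. Four replicates.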

[9] = target: T2, Transcriptional activator protein LasR (Pseudomonas aeruginosa (strain ATCC 15692 / PAO1 / 1C / PRS 101 / LMG12228)); test: Antagonist activity at LasR in Pseudomonas aeruginosa PAO1 expressing LasI assessed as inhibition of GFP production at 50 to 300 uM after 24 hrs by fluorescence assay relative to control
Escherichia coli [10] = test: Toxicity in Escherichia coli RP437 assessed as planktonic growth inhibition at 200 uM up to 8 hrs; format: organism-based; conditions: in vivo
How it was run: (§4)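 E. coli RP437 in LB at 37 °C, started at OD600 0.05 in 96-well plates with 200 µM compound (DMSO stock), shaken at 250 rpm. OD600 read at 0, 2, 4, 6, 8, 10, 12 and 24 h, normalized to the BF-free control. Six replicates.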

Escherichia coli [11] = test: Antibacterial activity against Escherichia coli RP437 expressing red fluorescence protein assessed as inhibition of biofilm formation at 200 uM after 24 hrs by confocal laser scanning microscopic analysis; format: functional, organism-based; how it was run: as §1
Pseudomonas aeruginosa [12] = test: Inhibition of quorum sensing system in Pseudomonas aeruginosa PAO-JP2 assessed as reduction of elastase B production at 300 uM after 24 hrs by congo-red staining-based assay relative to control
How it was run: (§5)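 PAO-JP2 grown in PTSB at 37 °C, subcultured at OD600 0.05 with 5 µM 3-oxo-C12-HSL and 10 µM C4-HSL ± compound, shaken at 250 rpm for 24 h. Filtered supernatant (100 µL) incubated with Elastin-Congo red (4.5 mg in 900 µL Tris-HCl pH 7.2, 1 mM CaCl2) for 24 h at 37 °C, stopped with EDTA. A490 read minus bacteria-free blank, normalized to control. Four replicates.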

[13] = target: T1, HTH-type quorum-sensing regulator RhlR (Pseudomonas aeruginosa (strain ATCC 15692 / PAO1 / 1C / PRS 101 / LMG12228)); test: Agonist activity at RhlR in Pseudomonas aeruginosa PAO-JP2 expressing RhlI assessed as effect on GFP production at 50 to 300 uM after 24 hrs by fluorescence assay in presence of 3-oxo-C12-HSL and C4-HSL relative to control
How it was run: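 PAO-JP2 (prhlI-LVAgfp) grown in M9 with 300 µg/mL carbenicillin to OD600 0.1, dosed with 1 µM 3-oxo-C12-HSL and 10 µM C4-HSL ± compound, shaken at 250 rpm and 37 °C for 24 h. GFP read at ex 500/em 540 nm, M9 background subtracted, divided by OD600 and normalized to the BF-free control. Four replicates.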

[14] = target: T1, HTH-type quorum-sensing regulator RhlR (Pseudomonas aeruginosa (strain ATCC 15692 / PAO1 / 1C / PRS 101 / LMG12228)); test: Agonist activity at RhlR in Pseudomonas aeruginosa PAO1 expressing RhlI assessed as stimulation of GFP production at 300 uM after 24 hrs by fluorescence assay relative to control; how it was run: as §3
[15] = target: T1, HTH-type quorum-sensing regulator RhlR (Pseudomonas aeruginosa (strain ATCC 15692 / PAO1 / 1C / PRS 101 / LMG12228)); test: Agonist activity at RhlR in Pseudomonas aeruginosa PAO1 expressing RhlI assessed as stimulation of GFP production at 150 uM after 24 hrs by fluorescence assay relative to control; how it was run: as §3
Escherichia coli [16] = test: Toxicity in Escherichia coli RP437 assessed as planktonic growth inhibition at 200 uM after 24 hrs; format: organism-based; conditions: in vivo; how it was run: as §4
Pseudomonas aeruginosa [17] = test: Toxicity in Pseudomonas aeruginosa PAO1 assessed as planktonic growth inhibition at 400 uM after 24 hrs; format: organism-based; conditions: in vivo
Pseudomonas aeruginosa [18] = test: Antibacterial activity against Pseudomonas aeruginosa PAO1 assessed as inhibition of biofilm formation incubated for 24 hrs followed by compound-washout measured after 30 mins by crystal-violet staining-based colorimetric assay; format: functional, organism-based
How it was run: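 P. aeruginosa subcultured at OD600 0.1 in LB with compound (DMSO stock) in 96-well polystyrene plates, stationary, 37 °C, 24 h. Wells washed and dried 30 min, stained with 0.1% crystal violet for 30 min, washed, dye solubilized in 95% EtOH, A540 read. Values are (sample − medium)/(DMSO control − medium) × 100. Four replicates.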

Pseudomonas aeruginosa [19] = test: Antibacterial activity against Pseudomonas aeruginosa PAO1 expressing green fluorescence protein assessed as inhibition of biofilm formation measured as reduction in surface area at 400 uM after 24 hrs by confocal laser scanning microscopic analysis relative to control; format: functional, organism-based
Pseudomonas aeruginosa [20] = test: Antibacterial activity against Pseudomonas aeruginosa PAO1 expressing green fluorescence protein assessed as inhibition of biofilm formation measured as reduction in mean thickness of biofilm at 400 uM after 24 hrs by confocal laser scanning microscopic analysis relative to control; format: functional
Pseudomonas aeruginosa [21] = test: Antibacterial activity against Pseudomonas aeruginosa PAO1 expressing green fluorescence protein assessed as inhibition of biofilm formation measured as reduction in biomass at 400 uM after 24 hrs by confocal laser scanning microscopic analysis relative to control; format: functional; conditions: PAO1, 24 h
Pseudomonas aeruginosa [22] = test: Antibacterial activity against Pseudomonas aeruginosa PAO1 expressing green fluorescence protein assessed as inhibition of biofilm formation at 400 uM after 24 hrs by confocal laser scanning microscopic analysis; format: functional, organism-based
How it was run: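 PA01-GFP (pSMC2; grown in LB with 300 µg/mL carbenicillin) formed biofilms on stainless-steel coupons with 400 µM compound, static, 37 °C, 24 h. Coupons rinsed three times in 0.9% saline, then imaged by CLSM.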

[23] = target: T2, Transcriptional activator protein LasR (Pseudomonas aeruginosa (strain ATCC 15692 / PAO1 / 1C / PRS 101 / LMG12228)); test: Antagonist activity at LasR in Pseudomonas aeruginosa PAO1 expressing LasI assessed as inhibition of GFP production at 300 uM after 24 hrs by fluorescence assay relative to control
[24] = target: T2, Transcriptional activator protein LasR (Pseudomonas aeruginosa (strain ATCC 15692 / PAO1 / 1C / PRS 101 / LMG12228)); test: Antagonist activity at LasR in Pseudomonas aeruginosa PAO1 expressing LasI assessed as inhibition of GFP production at 50 to 150 uM after 24 hrs by fluorescence assay
Pseudomonas aeruginosa [25] = test: Inhibition of quorum sensing system in Pseudomonas aeruginosa PAO-JP2 assessed as reduction of elastase B production after 24 hrs by congo-red staining-based assay; how it was run: as §5

| SMILES | inhibition (Escherichia coli [1]) | inhibition (Escherichia coli [2]) | inhibition (Escherichia coli [3]) | Activity (SK-N-SH) | viability at 1 h, 400 µM [4] [%] | viability at 1 h, 400 µM [5] [%] | viability at 1 h, 400 µM [6] [%] | Activity [7] | inhibition [8] | inhibition [9] | inhibition (Escherichia coli [11]) | inhibition (Pseudomonas aeruginosa [12]) [%] | Activity [13] | Activity (Escherichia coli [16]) | Activity (Pseudomonas aeruginosa [17]) | pIC50 (Pseudomonas aeruginosa [18]) | inhibition (Pseudomonas aeruginosa [19]) | inhibition at 400 µM (Pseudomonas aeruginosa [21]) [%] | inhibition (Pseudomonas aeruginosa [22]) | inhibition [23] [%] | further results |
| --- | --- | --- | --- | --- | --- | --- | --- | --- | --- | --- | --- | --- | --- | --- | --- | --- | --- | --- | --- | --- | --- |
| CC1=C(Br)/C(=C\Br)OC1=O | Active | Active | Active | Toxic | < 2 | < 2 | 29 | inactive | Active | 46% | Active |  |  |  |  |  |  |  |  |  | Activity (Escherichia coli [10]): Toxic |
| O=C1C=C2CCC(Br)=C2O1 | Active | Active | Active | Non-toxic | 6 | 21 | 76 |  | Active | Active | Active | 80 | Active | Non-toxic | Non-toxic | < 3.40 | Active | 53 | Active |  | Activity [14]: 165%; Activity [15]: 82.6%; inhibition (Pseudomonas aeruginosa [20]): inactive |
| O=C1C=C2CCCCC(Br)=C2O1 | Active | Active | Active | Non-toxic | 13 | 7 | 44 | inactive | Active |  | Active | 80 | inactive | Non-toxic | Non-toxic | 3.85 | Active | 50 | Active | 69 | inhibition [24]: Active |
| O=C1C=C2CCCC(Br)=C2O1 | Active | Active | Active | Non-toxic | 50 | 50 | 76 | inactive | Active |  | Active | 80 | inactive | Non-toxic | Non-toxic | 3.84 | Active | 71 | Active | 78 | inhibition (Pseudomonas aeruginosa [25]): Dose-dependent effect; inhibition [24]: Active; inhibition at 400 µM (Pseudomonas aeruginosa [20]; PAO1, 24 h): 60% |
| O=C1C=C(Br)/C(=C/Br)O1 |  |  |  |  |  |  |  |  |  |  |  |  |  |  | Toxic |  |  |  | Active |  |  |
